Test results: ChEMBL document CHEMBL1149551, “Novel selective PPARdelta agonists: optimization of activity by modification of alkynylallylic moiety” (Bioorg Med Chem Lett, 2007)

How the values were obtained:
[1] = biological target: T1, Peroxisome proliferator-activated receptor gamma (Homo sapiens, UniProt P37231); format: functional
T1 sequence (P37231 whole entry): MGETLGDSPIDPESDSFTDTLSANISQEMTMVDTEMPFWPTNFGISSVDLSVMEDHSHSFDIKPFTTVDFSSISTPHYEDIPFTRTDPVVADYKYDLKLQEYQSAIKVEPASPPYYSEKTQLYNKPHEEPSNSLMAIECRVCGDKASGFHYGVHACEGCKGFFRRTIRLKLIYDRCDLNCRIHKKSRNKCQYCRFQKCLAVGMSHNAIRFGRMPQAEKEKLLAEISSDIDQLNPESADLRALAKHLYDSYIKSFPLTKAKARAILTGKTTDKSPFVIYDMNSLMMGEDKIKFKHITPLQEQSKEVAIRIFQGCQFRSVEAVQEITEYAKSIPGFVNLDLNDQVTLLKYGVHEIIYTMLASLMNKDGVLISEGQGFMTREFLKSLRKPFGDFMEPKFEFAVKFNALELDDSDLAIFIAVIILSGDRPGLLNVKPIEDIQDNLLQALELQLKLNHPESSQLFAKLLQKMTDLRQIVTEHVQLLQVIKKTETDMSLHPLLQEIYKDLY

[2] = biological target: T2, Peroxisome proliferator-activated receptor delta (Homo sapiens, UniProt Q03181)
T2 sequence (Q03181 whole entry): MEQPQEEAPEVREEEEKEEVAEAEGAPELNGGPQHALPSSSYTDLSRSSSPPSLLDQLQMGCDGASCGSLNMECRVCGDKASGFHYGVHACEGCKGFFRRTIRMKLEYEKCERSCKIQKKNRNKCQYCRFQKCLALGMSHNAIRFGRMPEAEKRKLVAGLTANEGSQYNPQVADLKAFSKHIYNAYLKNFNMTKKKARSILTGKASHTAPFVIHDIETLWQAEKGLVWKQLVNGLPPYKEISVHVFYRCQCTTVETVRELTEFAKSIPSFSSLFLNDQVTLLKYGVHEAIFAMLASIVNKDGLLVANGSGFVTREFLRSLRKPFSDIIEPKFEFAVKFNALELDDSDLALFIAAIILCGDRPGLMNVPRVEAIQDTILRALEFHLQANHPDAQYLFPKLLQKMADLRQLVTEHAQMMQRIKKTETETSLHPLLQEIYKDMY

[3] = biological target: T3, Peroxisome proliferator-activated receptor alpha (Homo sapiens, UniProt Q07869); assay: Agonist activity at human PPARalpha by transactivation assay; format: functional
T3 sequence (Q07869 whole entry): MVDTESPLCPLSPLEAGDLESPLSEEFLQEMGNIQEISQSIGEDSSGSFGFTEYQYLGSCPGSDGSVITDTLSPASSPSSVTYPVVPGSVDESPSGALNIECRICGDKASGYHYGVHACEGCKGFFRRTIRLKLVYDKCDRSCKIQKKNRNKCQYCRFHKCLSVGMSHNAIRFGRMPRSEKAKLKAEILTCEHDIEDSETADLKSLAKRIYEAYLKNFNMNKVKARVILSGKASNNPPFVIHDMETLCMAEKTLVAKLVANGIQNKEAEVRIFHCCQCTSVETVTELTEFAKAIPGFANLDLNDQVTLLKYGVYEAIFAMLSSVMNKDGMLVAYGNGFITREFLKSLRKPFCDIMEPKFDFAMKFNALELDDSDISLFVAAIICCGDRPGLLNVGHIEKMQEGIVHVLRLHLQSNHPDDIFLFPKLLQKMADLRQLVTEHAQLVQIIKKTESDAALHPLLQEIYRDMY

[4] = biological target: T4, Peroxisome proliferator-activated receptor alpha (Homo sapiens) (UniProt Q07869); assay: Agonist activity at human PPARalpha by transactivation assay relative to NNC 61-4655; format: functional
T4 sequence (whole entry): T3 sequence (Q07869 whole entry)
Summary of the method: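 Transactivation run in at least three separate experiments, each at five or more concentrations from 0.001 to 30 µM. EC50 is the concentration giving half of the compound's own maximal activity, reported as the mean. Efficacy is given relative to the maximal activity of the reference PPARα agonist.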

SMILES	EC50 [1] [µM]	EC50 [2] [µM]	EC50 [3] [µM]	%max [4] [%]
CCO[C@@H](Cc1ccc(OC/C=C/C#Cc2ccccc2)cc1)C(=O)O	2.6	6.4	0.01	
Cc1cc2cc(C(C#Cc3ccc(C)s3)/C=C\COc3ccc(OCC(=O)O)c(C)c3)ccc2o1 (stereo unspecified)	> 10	0.15	5.8	< 10
Cc1cc2cc(C(C#Cc3ccc(F)cc3)/C=C\COc3ccc(OCC(=O)O)c(C)c3)ccc2o1 (stereo unspecified)	> 10		> 10	> 41
Cc1cc(SC/C=C\C(C#Cc2ccccc2)c2ccc(Br)cc2)ccc1OCC(=O)O (stereo unspecified)	> 10	0.16	> 10	> 24
CN(CCOc1ccc(CC2SC(=O)NC2=O)cc1)c1ccccn1 (stereo unspecified)				> 24
CCO[C@@H](Cc1ccc(OC/C=C(\C#Cc2ccccc2)c2ccccc2)cc1)C(=O)O	> 10		> 10	
Cc1cc(OC/C=C(\C#Cc2ccccc2)c2ccccc2)ccc1OCC(=O)O				< 10
Cc1ccc(C#CC(/C=C\COc2ccc(OCC(=O)O)c(C)c2)c2ccc(Br)cc2)s1 (stereo unspecified)		0.22	> 10	> 15
Cc1cc(SC/C=C/C#Cc2ccccc2)ccc1OCC(=O)O		12.1	14	
Cc1cc(OC/C=C(\C#Cc2ccccc2)c2ccc(Br)cc2)ccc1OCC(=O)O				< 10
Cc1cc(OC/C=C\C(C#Cc2ccc(C(F)(F)F)cc2)c2ccc(Br)cc2)ccc1OCC(=O)O (stereo unspecified)		0.13	> 10	> 19
Cc1ccc(-c2ccc(/C(C#Cc3ccccc3)=C/COc3ccc(OCC(=O)O)c(C)c3)cc2)s1	> 10		> 10	> 60
Cc1cc(SCc2sc(-c3ccc(C(F)(F)F)cc3)nc2C)ccc1OCC(=O)O				68
Cc1cc(OC/C=C\C(C#Cc2ccccc2)c2cnc3ccccc3c2)ccc1OCC(=O)O (stereo unspecified)	6.6		4.1	33
Cc1cc(OC/C=C\C(C#Cc2ccccn2)c2ccc(Br)cc2)ccc1OCC(=O)O (stereo unspecified)		0.24	> 10	> 22
COc1ccc(C#CC(/C=C\CSc2ccc(OCC(=O)O)c(C)c2)c2ccc(-c3ccccc3)cc2)cc1 (stereo unspecified)	> 10	0.011	> 10	> 58
